E coli WT exp = growth inhibitors of wild-type E. coli, primary screen, strain BW25113, expanded library, OD600. actives 0.15% (n = 98,000). growth inhibition, % at 100 µM. AID 710, 2007. OD600 absorbance;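 active = growth inhibition above about 50% at one test dose, limit read from the data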;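 also: growth measured after 20 h incubation at 37 °C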
CYP2C19 inh = blockers of cytochrome P450 2C19 activity – biochemical, luminescence, ADME assay, primary screen | P33261 | CYP2C19 Supersomes, luciferin-H EGE luminescence, 30 min | AID 778, 2007 | inhibition, % at 5 µM | actives 21% (n = 96,000);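 active = CYP2C19 inhibition above a set limit at 5 µM in the primary screen, cut at about 50% in these data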
CYP2C19 act = human CYP2C19 activators, primary screen, biochemical, luminescence; Cytochrome P450 2C19 (Homo sapiens), P33261; AID 1025, 2008; activation factor at 5 µM; 96,000 tested, under 10 active; recombinant CYP2C19, luciferin-H EGE luminescence; stronger effect = higher value; 0 = fully inhibited enzyme, 1 = untreated enzyme;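 active = activation factor of at least 2 at 5 µM in the primary screen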
CYP2C9 activ = human CYP2C9 activators, primary screen, biochemical, luminescence. Cytochrome P450 2C9 (Homo sapiens), P11712. recombinant CYP2C9, luciferin-H conversion; stronger effect = higher value; factor 1 = untreated enzyme, 0 = blocked. activation factor at 5 µM. actives 1.4% (n = 96,000);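 active = activation factor of 2 or more for CYP2C9 at a 5 µM dose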
Target sequence (P11712 whole entry, looked up): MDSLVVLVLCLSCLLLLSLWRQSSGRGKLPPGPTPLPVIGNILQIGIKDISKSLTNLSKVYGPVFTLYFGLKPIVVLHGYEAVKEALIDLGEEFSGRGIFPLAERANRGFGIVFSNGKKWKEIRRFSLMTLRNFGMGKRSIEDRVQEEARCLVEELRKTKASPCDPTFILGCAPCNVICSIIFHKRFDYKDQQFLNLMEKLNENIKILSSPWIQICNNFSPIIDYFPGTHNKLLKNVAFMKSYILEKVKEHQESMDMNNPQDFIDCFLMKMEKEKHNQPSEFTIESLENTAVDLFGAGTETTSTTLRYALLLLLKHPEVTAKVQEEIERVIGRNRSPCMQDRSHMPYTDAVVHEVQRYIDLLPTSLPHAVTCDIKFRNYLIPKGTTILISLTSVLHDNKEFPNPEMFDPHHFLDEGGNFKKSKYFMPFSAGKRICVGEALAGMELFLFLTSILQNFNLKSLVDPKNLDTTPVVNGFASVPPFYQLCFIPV
tolC growth inh = growth inhibitors of E. coli tolC mutant, primary screen, strain BW25113 ΔtolC::kan, 384-well | actives 2.2% (n = 65,000) | AID 573, 2007 | OD615 | growth inhibition, % at 10 µM (by protocol);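 active = growth inhibition at or above a cutoff equal to the mean over every tested compound plus 3 SD, cut at about 60% in these data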;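 also: growth measured after 20 h incubation at 37 °C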
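signal = optical density read at 615 nm | test system = E. coli ΔtolC::kan strain BW25113 | timing = 20 h compound exposure of bacteria at 37 °C | buffer or medium = LB medium plus 50 µg/mL kanamycin | compound dosing = 10 µM final, single dose | evaluation = % inhibition of E. coli growth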
CYP2C9 inh = blockers of cytochrome P450 2C9 activity – biochemical, luminescence, ADME assay, primary screen; actives 20% (n = 96,000); inhibition, % at 5 µM; P11712; CYP2C9 Supersomes, luciferin-H conversion;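 active = blocking of liver enzyme CYP2C9 beyond about 50% at 5 µM, limit read from the data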
Large screens that a line does not name were inactive. Hits are enriched below; roughly 29% of the tested compounds scored in any of these assays.

COCCCn1c(-c2ccco2)nc2ccccc2c1=O	none
O=C(Nc1ccccn1)c1ccc2ccccc2n1	none
C=CCn1c(SCc2cc(=O)n3ccsc3n2)nc2scc(C3CC3)c2c1=O	none (no result: E coli WT exp)
CCOC(=O)c1c(NC(=O)c2ccccc2)sc2c(O)c(CN(CC)CC)ccc12	none (no result: tolC growth inh)
O=C(O)CC1SC(=O)N(Cc2ccccc2)C1=O (stereo not drawn)	none
CCCC(=O)Nc1nc2c(OC)ccc(OC)c2s1	CYP2C9 inh 61
COc1ccc(OC)c(C2CC(=O)N3CN(c4ccccc4)CSC3=C2C#N)c1 (stereo not drawn)	CYP2C9 inh 60
Cc1cccc(C(=O)O/N=C/c2c(N3CCOCC3)n(C)c3ccccc23)c1	CYP2C9 inh 85.4 (no result: tolC growth inh)
COc1ccc(OC)c(N(CC(=O)Nc2cccnc2)S(=O)(=O)c2ccc(C)cc2)c1	CYP2C19 inh 95.1, CYP2C9 inh 94.0 (no result: tolC growth inh)
COC(=O)c1cccc(NC(=O)CSc2nc3cccnc3n2C)c1	CYP2C19 inh 68.0, CYP2C9 inh 58.6
COc1ccccc1OCCCCCc1c(C)n[nH]c1C	CYP2C19 inh 54.3
CC(NC(=O)NCc1cccnc1)(C(F)(F)F)C(F)(F)F	CYP2C19 inh 77
CC1(C)CC(CC(=O)O)(c2ccccc2)CCO1 (stereo not drawn)	none
Cc1sc(-n2c(C)cc(/C=N/n3cnnc3)c2C)c(C#N)c1C	CYP2C19 inh 89, CYP2C9 inh 83
CCOC(=O)C(=O)Nc1ccccc1C(=O)Nc1ccc(OC)cc1	CYP2C9 inh 52 (no result: tolC growth inh)
Cc1cccc(-c2nc(NCCCN3CCOCC3)c3ccccc3n2)c1	CYP2C19 inh 60.0, CYP2C9 inh 84.5 (no result: tolC growth inh)
O=C(Nc1ccc2c(c1)CCC2)c1cc2ccccc2o1	none (no result: tolC growth inh)
CCOc1ccccc1Nc1nc(-c2sc(NC(=O)c3ccco3)nc2C)cs1	CYP2C9 inh 58.6 (no result: tolC growth inh)
Cn1c(CS(=O)Cc2c(Cl)cccc2Cl)nnc1SCc1c(Cl)cccc1Cl (stereo not drawn)	CYP2C19 inh 55 (no result: tolC growth inh)
CCCc1cc(=O)oc2cc3oc(C)c(C)c3cc12	CYP2C19 inh 72
CCOCCCNc1nc2c(c(=O)[nH]c(=O)n2C)n1CCCc1ccccc1	none
COc1ccc(C2CC(=O)N3CN(c4ccccc4F)CSC3=C2C#N)cc1OC (stereo not drawn)	CYP2C9 inh 84
O=C(Nc1ccc(Cc2ccncc2)cc1)c1ccc(Cl)c([N+](=O)[O-])c1	CYP2C19 inh 77.4, CYP2C9 inh 76.1 (no result: tolC growth inh)
CCOC(=O)C1CCN(C(=O)COc2ccc(Cl)cc2)CC1	none (no result: tolC growth inh)
CC(/C=N/NC(=O)c1ccc(Br)cc1)=C\c1ccccc1	none (no result: tolC growth inh)
Cc1cc(=O)[nH]c(SCC(=O)C23CC4CC(CC(C4)C2)C3)c1C#N	tolC growth inh 70
Cc1ccc(S(=O)(=O)CCc2nc3ccccc3s2)cc1C	CYP2C19 inh 58 (no result: tolC growth inh)
CCc1nnc(NC(=O)CSc2nnc(-c3ccc(O)cc3)n2-c2ccccc2)s1	none (no result: E coli WT exp, CYP2C19 inh, CYP2C19 act, CYP2C9 activ, CYP2C9 inh)
Nc1ccc(C(=O)Nc2ccc3nc(-c4cccnc4)[nH]c3c2)cc1	none (no result: tolC growth inh)
COC(=O)CC/C(C)=N\Nc1ccc([N+](=O)[O-])cc1[N+](=O)[O-]	none (no result: tolC growth inh)
O=C(CN(Cc1ccco1)C(=O)CNS(=O)(=O)c1ccccc1)NCc1ccc(F)cc1	CYP2C19 inh 61, CYP2C9 inh 62
COC(=O)c1cc(Br)c(=O)n(Cc2ccc3c(c2)OCO3)c1	CYP2C19 inh 87, CYP2C9 inh 80
COC(=O)[C@H](Cc1ccccc1)NC(=O)N1CCN(Cc2ccccc2)CC1	none
Cc1ccc2c(CC(=O)O)coc2c1C	none
CCOCCCn1c(=N)c(C(N)=S)cc2c(=O)n3cccc(C)c3nc21	none
Cc1ccc2c(SCC(=O)NCc3ccco3)nc(-c3ccc(F)cc3)nc2c1	CYP2C9 inh 89.4
CCOC(=O)C1=C(CN2CCN(c3ccc(F)cc3)CC2)NC(=O)NC1c1cccs1 (stereo not drawn)	CYP2C19 inh 88.4, CYP2C9 inh 91.1
COc1cc(-c2cccs2)cc(=O)c2c(C)oc(C)c12	none
Nc1ccc(-c2nc3c(Cl)c(N)ccc3[nH]2)cc1	none
O=C(Nc1ccc(-n2nncc2-c2ccco2)cc1)c1cc2ccccc2oc1=O	CYP2C9 inh 63
O=c1c2ccccc2nc2n1CCN2Cc1ccc(Cl)cc1	CYP2C19 inh 74.3, CYP2C9 inh 66.9
CCCCNCc1cc(Cl)c(OCCC)c(OCC)c1	CYP2C19 inh 68 (no result: tolC growth inh)
CCOC(=O)CSc1nnc(-c2ccccc2NC(=O)c2ccccc2)o1	none
CCOc1ccccc1CNC(=O)c1cc2oc3ccccc3c2n1C	none (no result: tolC growth inh)
Cn1c(-c2sc3ccccc3c2Cl)n[nH]c1=S	CYP2C19 inh 52, CYP2C9 inh 77 (no result: tolC growth inh)
Cc1ccc(-n2ncc(C#N)c2/N=C/N2CCCCCC2)cc1	CYP2C19 inh 97, CYP2C9 inh 91
Cn1c(NC(=O)COc2ccccc2)cc(=O)n(C)c1=O	none (no result: tolC growth inh)
COC(=O)c1cc2n(n1)CCN(Cc1ccc(F)cc1)C2=O	none (no result: tolC growth inh)
Cc1cccc2cc(CN(Cc3cccnc3)C(=O)c3ccncc3)c(=O)[nH]c12	CYP2C19 inh 73, CYP2C9 inh 61
COc1ccc(C2OC(=O)CC2C(=O)NC2CCCCCC2)cc1OC (stereo not drawn)	none
O=C(CN1CCCCC1)Nc1ccc(S(=O)(=O)N2CCOCC2)cc1	none (no result: tolC growth inh)
Cc1nc(N)sc1N=Nc1ccc(F)cc1	none (no result: tolC growth inh)
COc1ccc(Cl)cc1NC(=O)CCn1cnc2ccccc2c1=O	CYP2C19 inh 66, CYP2C9 activ 2.3
COc1ccc(-c2csc(NC(=O)C3CCCCN3S(=O)(=O)c3ccccc3)n2)cc1 (stereo not drawn)	CYP2C9 inh 88 (no result: tolC growth inh)
Fc1ccccc1Cn1nnc(-c2ccc3c(c2)OCO3)n1	CYP2C19 inh 76, CYP2C9 inh 58 (no result: tolC growth inh)
CC(=O)Nc1ccc(-c2nnc(SCC(=O)c3ccc4c(c3)Cc3ccccc3-4)n2C)cc1	none (no result: tolC growth inh)
Cc1nc2nc(-c3ccco3)[nH]n2c(=O)c1C	none (no result: tolC growth inh)
OCCN(Cc1ccccc1)Cc1ccccc1F	CYP2C19 inh 77
CCCCN(CC)C(=O)C1CCC(=O)N(c2ccc(OC)cc2)C1c1ccc(OC)c(OC)c1 (stereo not drawn)	none (no result: E coli WT exp, CYP2C19 inh, CYP2C19 act, CYP2C9 activ, CYP2C9 inh)
NC(=O)C1CC(O)CN1c1nc(CN2CCOCC2)nc2scc(-c3ccccc3)c12 (stereo not drawn)	none
O=C1C(c2ccc(F)cc2)N(Cc2ccc3c(c2)OCO3)C(=O)CN1C1CCCCC1 (stereo not drawn)	none
COc1ccc(C2C3=C(CCCC3=O)Nc3nc(SCc4ccc(C(=O)O)cc4)nn32)cc1OC (stereo not drawn)	none
CC(C)c1ccc(NC2(C#N)C(=O)Nc3ccccc32)cc1 (stereo not drawn)	none (no result: tolC growth inh)
Cc1cc(C)c(C)c(S(=O)(=O)NCc2ccco2)c1C	none
Cc1ccc(N2C(=O)CC(Sc3nc4ccccc4o3)C2=O)cc1Cl (stereo not drawn)	none (no result: tolC growth inh)

Screening results (PubChem BioAssay)
